Measurements published in ChEMBL document CHEMBL5696444 (Nat Commun, 2017).
Calls of active or inactive are those of the source. The rule behind the calls is not given here.

Legend:
[1] = system: HCT-116; experiment: Induction of apoptosis in human HCT-116 cells assessed as necrosis cells at 0.1 uM incubated for > 6 hrs by annexin V/PI staining based analysis (Rvb=0.55%); type: functional
[2] = system: HCT-116; experiment: Induction of apoptosis in human HCT-116 cells assessed as viable cells at 1 uM incubated for > 6 hrs by annexin V/PI staining based analysis (Rvb=90.04%); type: functional; conditions: read-out: Activity
[3] = target: Dual specificity tyrosine-phosphorylation-regulated kinase 1B (Homo sapiens, UniProt Q9Y463); experiment: Inhibition of DYRK1B (unknown origin) at 1110 nM in the presence of ATP by Kinome scan method relative to control; conditions: time > 6.0 hrs
[4] = target: Dual specificity tyrosine-phosphorylation-regulated kinase 3 (Homo sapiens) (UniProt O43781); experiment: Inhibition of DYRK3 (unknown origin) at 123 nM in the presence of ATP by Kinome scan method relative to control; conditions: time > 6.0 hrs
[5] = target: Aurora kinase B (Homo sapiens) (UniProt Q96GD4); experiment: Inhibition of AURKB (unknown origin) at 100 nM in the presence of ATP by Kinome scan method relative to control
[6] = target: Serine/threonine-protein kinase B-raf (Homo sapiens) (UniProt P15056); experiment: Inhibition of BRAF (unknown origin) at 100 nM in the presence of ATP by Kinome scan method relative to control
[7] = species: Homo sapiens; experiment: Inhibition of CDK2/cyclin A (unknown origin) at 1000 nM in the presence of ATP by Kinome scan method relative to control
[8] = species: Homo sapiens; experiment: Inhibition of CDK2/cyclin A (unknown origin) at 100 nM in the presence of ATP by Kinome scan method relative to control
[9] = target: Serine/threonine-protein kinase Chk2 (Homo sapiens) (UniProt O96017); experiment: Inhibition of CHEK2 (unknown origin) at 100 nM in the presence of ATP by Kinome scan method relative to control
[10] = target: Ephrin type-A receptor 2 (Homo sapiens) (UniProt P29317); experiment: Inhibition of EPHA2 (unknown origin) at 100 nM in the presence of ATP by Kinome scan method relative to control
[11] = target: Ephrin type-B receptor 1 (Homo sapiens) (UniProt P54762); experiment: Inhibition of EPHB1 (unknown origin) at 1000 nM in the presence of ATP by Kinome scan method relative to control
[12] = target: Interleukin-1 receptor-associated kinase 4 (Homo sapiens) (UniProt Q9NWZ3); experiment: Inhibition of IRAK4 (unknown origin) at 1000 nM in the presence of ATP by Kinome scan method relative to control
[13] = target: Tyrosine-protein kinase JAK1 (Homo sapiens) (UniProt P23458); experiment: Inhibition of JAK1 (unknown origin) at 100 nM in the presence of ATP by Kinome scan method relative to control
[14] = target: Dual specificity mitogen-activated protein kinase kinase 1 (Homo sapiens) (UniProt Q02750); experiment: Inhibition of MAP2K1 (unknown origin) at 100 nM in the presence of ATP by Kinome scan method relative to control
[15] = target: Mitogen-activated protein kinase 11 (Homo sapiens) (UniProt Q15759); experiment: Inhibition of MAPK11 (unknown origin) at 1000 nM in the presence of ATP by Kinome scan method relative to control
[16] = target: Mitogen-activated protein kinase 3 (Homo sapiens) (UniProt P27361); experiment: Inhibition of MAPK3 (unknown origin) at 1000 nM in the presence of ATP by Kinome scan method relative to control
[17] = target: Mitogen-activated protein kinase 8 (Homo sapiens) (UniProt P45983); experiment: Inhibition of MAPK8 (unknown origin) at 100 nM in the presence of ATP by Kinome scan method relative to control
[18] = target: Mitogen-activated protein kinase 9 (Homo sapiens) (UniProt P45984); experiment: Inhibition of MAPK9 (unknown origin) at 1000 nM in the presence of ATP by Kinome scan method relative to control
[19] = target: Serine/threonine-protein kinase Nek1 (Homo sapiens) (UniProt Q96PY6); experiment: Inhibition of NEK1 (unknown origin) at 100 nM in the presence of ATP by Kinome scan method relative to control
[20] = target: Serine/threonine-protein kinase pim-1 (Homo sapiens) (UniProt P11309); experiment: Inhibition of PIM1 (unknown origin) at 1000 nM in the presence of ATP by Kinome scan method relative to control
[21] = target: Proto-oncogene tyrosine-protein kinase ROS (Homo sapiens) (UniProt P08922); experiment: Inhibition of ROS1 (unknown origin) at 1000 nM in the presence of ATP by Kinome scan method relative to control
[22] = target: Proto-oncogene tyrosine-protein kinase Src (Homo sapiens) (UniProt P12931); experiment: Inhibition of SRC (unknown origin) at 100 nM in the presence of ATP by Kinome scan method relative to control
[23] = target: Dual specificity protein kinase CLK1 (Homo sapiens) (UniProt P49759); experiment: Inhibition of CLK (unknown origin) in human MDA-MB-468 cells assessed as SRSF6 phosphorylation level incubated for 3 hrs by immunoblot analysis; type: cell-based
[24] = target: Dual specificity protein kinase CLK1 (Homo sapiens) (UniProt P49759); experiment: Inhibition of CLK (unknown origin) in human HCT-116 cells assessed as decrease in SRSF6 phosphorylation level at 0.5 to 1.0 uM incubated for 6 hrs by immunoblot analysis; type: cell-based; conditions: dose 0.5-1 µM
[25] = system: HCT-116; experiment: Induction of cell cycle arrest in human HCT-116 cells assessed as G0/G1 phase at 5 uM incubated for 6 hrs by flow cytometry analysis (Rvb=35.0%); type: functional
[26] = system: HCT-116; experiment: Induction of cell cycle arrest in human HCT-116 cells assessed as S phase at 5 uM incubated for 6 hrs by flow cytometry analysis (Rvb=39.3%); type: functional
[27] = system: HCT-116; experiment: Induction of cell cycle arrest in human HCT-116 cells assessed as G2/M phase at 0.5 uM incubated for 24 hrs by flow cytometry analysis (Rvb=17.9%); type: functional
[28] = system: HCT-116; experiment: Induction of cell cycle arrest in human HCT-116 cells assessed as sub G0/G1 phase at 1 uM incubated for 24 hrs by flow cytometry analysis (Rvb=2.5%); type: functional
[29] = system: HCT-116; experiment: Induction of cell cycle arrest in human HCT-116 cells assessed as S phase at 10 uM incubated for 24 hrs by flow cytometry analysis (Rvb=46.4%); type: functional
[30] = Stability of compound in tissue culture medium assessed as remaining parent compound at 5.30 uM incubated for 48 hrs; type: physicochemical; conditions: read-out: Stability
[31] = target: Dual specificity protein kinase CLK1 (Homo sapiens) (UniProt P49759); experiment: Inhibition of CLK (unknown origin) in human HCT-116 cells assessed as induction in alternative splicing effect in S6K skipped exon /canonical form incubated for 6 hrs by RT-PCR analysis; type: cell-based; conditions: dose 0.2-5 µM
In short: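 Cells exposed to graded T3 concentrations for 6 h (chosen to avoid cytotoxicity), with a DMSO vehicle control. Total RNA was reverse-transcribed with oligo-dT primers. Targeted splice or conjoined-gene products were quantified by real-time qPCR or by targeted next-generation sequencing. Conjoined-gene isoform expression was normalized to a sequenced housekeeping gene.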

Sequence of Dual specificity protein kinase CLK1 (Homo sapiens) (P49759 whole entry, looked up, canonical isoform): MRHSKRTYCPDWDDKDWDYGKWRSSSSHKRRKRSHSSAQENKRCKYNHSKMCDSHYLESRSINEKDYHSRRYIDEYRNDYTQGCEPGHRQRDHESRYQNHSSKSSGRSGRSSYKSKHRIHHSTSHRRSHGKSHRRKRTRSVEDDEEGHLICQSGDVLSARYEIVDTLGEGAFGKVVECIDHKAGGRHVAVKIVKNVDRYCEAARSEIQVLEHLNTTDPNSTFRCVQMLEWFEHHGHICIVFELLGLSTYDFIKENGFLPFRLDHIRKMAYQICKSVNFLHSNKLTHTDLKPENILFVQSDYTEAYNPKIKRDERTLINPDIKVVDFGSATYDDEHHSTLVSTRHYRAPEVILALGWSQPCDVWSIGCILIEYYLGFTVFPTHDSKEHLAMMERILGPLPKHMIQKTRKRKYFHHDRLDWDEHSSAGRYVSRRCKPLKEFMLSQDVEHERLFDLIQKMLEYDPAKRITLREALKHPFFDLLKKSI
Sequence of Mitogen-activated protein kinase 3 (Homo sapiens) (P27361 whole entry): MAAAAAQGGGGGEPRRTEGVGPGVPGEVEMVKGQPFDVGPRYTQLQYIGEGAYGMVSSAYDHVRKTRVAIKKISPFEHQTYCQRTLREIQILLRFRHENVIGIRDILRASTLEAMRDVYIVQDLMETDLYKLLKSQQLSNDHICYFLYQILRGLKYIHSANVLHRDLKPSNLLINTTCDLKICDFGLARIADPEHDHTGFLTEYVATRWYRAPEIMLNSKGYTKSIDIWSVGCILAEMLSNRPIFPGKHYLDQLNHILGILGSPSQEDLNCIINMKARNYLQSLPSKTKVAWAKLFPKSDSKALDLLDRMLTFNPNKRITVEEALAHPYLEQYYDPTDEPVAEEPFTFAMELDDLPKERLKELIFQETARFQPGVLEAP
Sequence of Serine/threonine-protein kinase Chk2 (Homo sapiens) (O96017 whole entry): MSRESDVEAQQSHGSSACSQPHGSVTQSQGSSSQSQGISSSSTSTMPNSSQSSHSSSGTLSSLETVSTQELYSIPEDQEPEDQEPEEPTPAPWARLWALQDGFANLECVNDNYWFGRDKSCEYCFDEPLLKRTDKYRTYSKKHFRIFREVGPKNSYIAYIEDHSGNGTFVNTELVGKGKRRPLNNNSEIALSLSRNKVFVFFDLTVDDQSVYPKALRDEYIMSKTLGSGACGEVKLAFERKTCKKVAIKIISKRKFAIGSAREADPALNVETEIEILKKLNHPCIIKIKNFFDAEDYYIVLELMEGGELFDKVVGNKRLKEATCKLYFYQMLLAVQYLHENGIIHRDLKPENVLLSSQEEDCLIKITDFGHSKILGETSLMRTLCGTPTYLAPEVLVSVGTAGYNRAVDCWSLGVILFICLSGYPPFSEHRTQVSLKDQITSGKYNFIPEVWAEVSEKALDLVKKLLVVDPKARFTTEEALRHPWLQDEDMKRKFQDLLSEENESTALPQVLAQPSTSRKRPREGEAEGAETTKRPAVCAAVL
Sequence of Mitogen-activated protein kinase 8 (Homo sapiens) (P45983 whole entry): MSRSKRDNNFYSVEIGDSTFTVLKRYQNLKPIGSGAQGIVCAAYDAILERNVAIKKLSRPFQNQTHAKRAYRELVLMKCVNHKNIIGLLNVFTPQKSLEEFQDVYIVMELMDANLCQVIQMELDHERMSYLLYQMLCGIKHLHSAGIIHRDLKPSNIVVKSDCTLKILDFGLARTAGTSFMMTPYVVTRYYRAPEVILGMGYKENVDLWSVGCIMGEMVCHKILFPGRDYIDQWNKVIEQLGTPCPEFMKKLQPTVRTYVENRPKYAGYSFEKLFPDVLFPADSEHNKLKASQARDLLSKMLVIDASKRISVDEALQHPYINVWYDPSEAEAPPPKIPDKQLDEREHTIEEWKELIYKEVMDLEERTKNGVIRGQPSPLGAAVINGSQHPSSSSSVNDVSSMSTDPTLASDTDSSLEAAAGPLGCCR
Sequence of Serine/threonine-protein kinase pim-1 (Homo sapiens) (P11309 whole entry, looked up): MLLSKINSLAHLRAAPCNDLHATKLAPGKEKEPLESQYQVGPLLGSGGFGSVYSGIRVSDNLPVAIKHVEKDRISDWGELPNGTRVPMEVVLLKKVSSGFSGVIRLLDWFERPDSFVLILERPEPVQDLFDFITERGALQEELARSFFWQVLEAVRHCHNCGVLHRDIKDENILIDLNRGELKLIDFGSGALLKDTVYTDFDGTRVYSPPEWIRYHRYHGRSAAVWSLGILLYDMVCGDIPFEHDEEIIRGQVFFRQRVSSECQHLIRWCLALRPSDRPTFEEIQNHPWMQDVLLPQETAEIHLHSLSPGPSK
Sequence of Proto-oncogene tyrosine-protein kinase Src (Homo sapiens) (P12931 2-536 limits assumed): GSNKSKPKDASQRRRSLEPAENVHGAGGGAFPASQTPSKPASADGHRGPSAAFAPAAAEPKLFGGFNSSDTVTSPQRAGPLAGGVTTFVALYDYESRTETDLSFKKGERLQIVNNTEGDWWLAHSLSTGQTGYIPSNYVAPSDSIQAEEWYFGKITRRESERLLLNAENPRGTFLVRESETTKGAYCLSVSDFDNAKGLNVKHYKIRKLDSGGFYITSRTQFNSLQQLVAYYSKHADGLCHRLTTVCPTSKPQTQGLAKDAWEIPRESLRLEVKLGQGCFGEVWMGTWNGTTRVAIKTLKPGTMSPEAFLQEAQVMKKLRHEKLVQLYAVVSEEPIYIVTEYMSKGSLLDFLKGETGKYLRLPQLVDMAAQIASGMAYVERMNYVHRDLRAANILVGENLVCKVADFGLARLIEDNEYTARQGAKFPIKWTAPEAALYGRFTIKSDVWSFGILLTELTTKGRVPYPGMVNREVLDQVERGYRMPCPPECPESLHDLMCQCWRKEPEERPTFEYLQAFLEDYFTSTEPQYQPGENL
Sequence of Serine/threonine-protein kinase B-raf (Homo sapiens) (P15056 whole entry): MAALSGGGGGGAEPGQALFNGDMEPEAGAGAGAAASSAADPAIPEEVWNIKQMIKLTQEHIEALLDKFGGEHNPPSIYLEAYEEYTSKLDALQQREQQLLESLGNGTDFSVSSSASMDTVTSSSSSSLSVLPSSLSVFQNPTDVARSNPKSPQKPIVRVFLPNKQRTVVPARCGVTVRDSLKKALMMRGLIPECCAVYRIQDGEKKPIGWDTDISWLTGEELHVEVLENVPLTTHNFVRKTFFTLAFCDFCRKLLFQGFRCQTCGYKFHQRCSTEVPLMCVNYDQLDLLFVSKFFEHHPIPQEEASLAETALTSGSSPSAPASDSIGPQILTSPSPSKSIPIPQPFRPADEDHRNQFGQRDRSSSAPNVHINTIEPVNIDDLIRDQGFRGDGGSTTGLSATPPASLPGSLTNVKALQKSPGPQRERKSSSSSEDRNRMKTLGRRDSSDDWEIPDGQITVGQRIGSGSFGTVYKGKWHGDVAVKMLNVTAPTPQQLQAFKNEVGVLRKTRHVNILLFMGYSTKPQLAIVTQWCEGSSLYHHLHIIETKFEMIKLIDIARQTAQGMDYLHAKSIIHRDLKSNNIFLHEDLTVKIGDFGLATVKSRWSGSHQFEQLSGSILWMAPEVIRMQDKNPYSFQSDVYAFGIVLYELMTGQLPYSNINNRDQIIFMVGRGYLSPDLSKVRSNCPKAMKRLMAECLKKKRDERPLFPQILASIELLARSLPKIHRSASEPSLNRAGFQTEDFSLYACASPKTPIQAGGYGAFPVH
Sequence of Mitogen-activated protein kinase 11 (Homo sapiens) (Q15759 whole entry): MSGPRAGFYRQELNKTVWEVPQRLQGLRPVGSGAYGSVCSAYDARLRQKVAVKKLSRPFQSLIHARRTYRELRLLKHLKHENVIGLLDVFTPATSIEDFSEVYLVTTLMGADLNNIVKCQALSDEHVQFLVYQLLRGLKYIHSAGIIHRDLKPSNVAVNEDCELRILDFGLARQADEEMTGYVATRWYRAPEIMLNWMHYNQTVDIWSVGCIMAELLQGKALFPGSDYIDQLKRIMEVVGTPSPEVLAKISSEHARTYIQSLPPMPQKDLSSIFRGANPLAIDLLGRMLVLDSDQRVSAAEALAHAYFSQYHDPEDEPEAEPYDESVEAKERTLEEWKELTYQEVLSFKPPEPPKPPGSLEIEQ
Sequence of Dual specificity tyrosine-phosphorylation-regulated kinase 3 (Homo sapiens) (O43781 whole entry): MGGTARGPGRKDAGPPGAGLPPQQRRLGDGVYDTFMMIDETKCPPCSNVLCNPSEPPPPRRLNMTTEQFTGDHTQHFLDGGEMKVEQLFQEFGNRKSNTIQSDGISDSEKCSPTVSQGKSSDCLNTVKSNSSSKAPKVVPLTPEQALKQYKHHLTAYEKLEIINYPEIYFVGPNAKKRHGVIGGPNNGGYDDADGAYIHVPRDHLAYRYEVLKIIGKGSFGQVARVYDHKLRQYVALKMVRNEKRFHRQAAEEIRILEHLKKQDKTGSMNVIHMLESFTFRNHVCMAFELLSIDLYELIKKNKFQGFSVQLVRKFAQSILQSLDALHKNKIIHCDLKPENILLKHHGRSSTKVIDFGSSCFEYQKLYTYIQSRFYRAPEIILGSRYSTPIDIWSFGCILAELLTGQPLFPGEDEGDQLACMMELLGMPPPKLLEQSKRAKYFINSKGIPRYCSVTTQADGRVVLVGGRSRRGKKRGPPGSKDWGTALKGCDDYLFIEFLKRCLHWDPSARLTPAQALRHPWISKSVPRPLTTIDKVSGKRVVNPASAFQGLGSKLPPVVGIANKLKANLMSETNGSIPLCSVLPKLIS
Sequence of Mitogen-activated protein kinase 9 (Homo sapiens) (P45984 whole entry, looked up): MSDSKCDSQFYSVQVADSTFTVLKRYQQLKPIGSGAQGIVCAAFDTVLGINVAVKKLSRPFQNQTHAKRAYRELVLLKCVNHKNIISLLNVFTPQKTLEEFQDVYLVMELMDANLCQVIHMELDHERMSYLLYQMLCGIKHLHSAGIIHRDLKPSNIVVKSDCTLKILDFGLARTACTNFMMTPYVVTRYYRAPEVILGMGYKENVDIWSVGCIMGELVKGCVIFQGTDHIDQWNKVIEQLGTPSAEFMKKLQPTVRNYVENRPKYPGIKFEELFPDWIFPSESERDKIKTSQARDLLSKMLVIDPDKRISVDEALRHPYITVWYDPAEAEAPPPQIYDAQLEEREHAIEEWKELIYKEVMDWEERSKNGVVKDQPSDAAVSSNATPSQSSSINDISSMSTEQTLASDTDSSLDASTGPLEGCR

inhibition [3]: 94%
inhibition [4]: -2%
inhibition [5]: 7%
inhibition [6]: 9%
inhibition [7]: 3%
inhibition [8]: 0%
inhibition [9]: 22%
inhibition [10]: -4%
inhibition [11]: 4%
inhibition [12]: 42%
inhibition [13]: 11%
inhibition [14]: 12%
inhibition [15]: 1%
inhibition [16]: 6%
inhibition [17]: 5%
inhibition [18]: -1%
inhibition [19]: 4%
inhibition [20]: 11%
inhibition [21]: 0%
inhibition [22]: 13%
inhibition [23]: Active
inhibition [24]: Active
remaining at 48 h, 5.3 µM [30]: 98.7%
inhibition [31]: Dose-Dependent Effect
SMILES: CN1CCN(C(=O)C(C)(C)c2ccc(C(=O)Nc3cn4cc(-c5ccncc5)ccc4n3)cc2)CC1 [T3-CLK]
Activity [1]: 0.75%
viability at 1 µM [2]: 88.4%
Activity [25]: 28.1%
Activity [26]: 37.4%
Activity [27]: 68.1%
Activity [28]: 20.4%
Activity [29]: 41%
